Source: ChEMBL document CHEMBL1132904, “'Double-Drugs'--a new class of prodrug form of an HIV protease inhibitor conjugated with a reverse transcriptase inhibitor by a spontaneously cleavable linker” (Bioorg Med Chem Lett, 2000)
≈ marks a conversion by molar mass, not a printed value. Calls of active or inactive are those of the source. The rule behind the calls is not given here.

Tests used:
[1] = molecular target: Human immunodeficiency virus type 1 protease (Human immunodeficiency virus 1) (UniProt Q72874); test: Inhibitory activity against HIV protease; Active
[2] = Water solubility by RP-HPLC; format: ADME
Method in brief: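 Aliquots of compound solutions were injected onto HPLC. Dissolved concentration was determined by comparison of peak area.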

MOLT-4 = test: Compound was evaluated for anti-HIV activity against HIV-1Lal inoculated with Molt-4 cells; format: functional, cell-based; details: Homo sapiens
Method in brief: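 HIV-1 LAI (100 TCID50) was inoculated together with 4-fold serial dilutions of compound onto Molt-4 cells at 5000 cells/well. Cultures were kept 7 days. Surviving cells were quantified by WST-8 assay, and EC50 was calculated from the ratios of surviving cells.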

[3] = molecular target: Human immunodeficiency virus type 1 protease (Human immunodeficiency virus 1) (UniProt Q72874); test: Compound was evaluated for the percentage inhibition of HIV protease at 5 uM
[4] = Therapeutic index was determined; details: read-out: Therapeutic index
[5] = tested on: Human immunodeficiency virus 1; test: Relative potency of compound to that of AZT was determined
[6] = molecular target: Human immunodeficiency virus type 1 protease (Human immunodeficiency virus 1, UniProt Q72874); test: Inhibitory activity against HIV-1 IIIB/CEM-SS protease

Compound	Activity [1]	EC50 (MOLT-4)	other results
Cc1cccc(C)c1OCC(=O)N[C@@H](Cc1ccccc1)[C@H](OC(=O)CCC(=O)O)C(=O)N1CSC(C)(C)[C@H]1C(=O)NC(C)(C)C	Active	–	–
Cc1cccc(C)c1OCC(=O)N[C@@H](Cc1ccccc1)[C@H](OC(=O)CCCC(=O)NCC(=O)OCC1OC(n2cc(C)c(=O)[nH]c2=O)CC1N=[N+]=[N-])C(=O)N1CSC(C)(C)[C@H]1C(=O)NC(C)(C)C (stereo partly drawn) [KNI-1039]	–	0.1 nM	solubility [2]: 371 µg/mL (≈ 380 µM); inhibition [3]: 55%; selectivity ratio [4]: > 2000; Relative potency [5]: 62
Cc1cccc(C)c1OCC(=O)N[C@@H](Cc1ccccc1)[C@H](OC(=O)CCCC(=O)O)C(=O)N1CSC(C)(C)[C@H]1C(=O)NC(C)(C)C	Active	–	–
Cc1cn(C2CC(N=[N+]=[N-])C(COC(=O)CN)O2)c(=O)[nH]c1=O (stereo not drawn)	Active	–	–
Cc1cn(C2CC(N=[N+]=[N-])C(COC(=O)C(C)(C)CC(=O)N[C@H](Cc3ccccc3)[C@@H](O)C(=O)N3CSC(C)(C)[C@H]3C(=O)NC(C)(C)C)O2)c(=O)[nH]c1=O (stereo partly drawn)	Active	–	–
Cc1cccc(C)c1OCC(=O)N[C@@H](Cc1ccccc1)[C@H](OC(=O)CCC(=O)NCC(=O)OCC1OC(n2cc(C)c(=O)[nH]c2=O)CC1N=[N+]=[N-])C(=O)N1CSC(C)(C)[C@H]1C(=O)NC(C)(C)C (stereo partly drawn) [KNI-1038]	–	5.3 nM	solubility [2]: 290 µg/mL (≈ 301 µM); inhibition [3]: 37%; Relative potency [5]: 1.2
Cc1cccc(C)c1OCC(=O)N[C@@H](Cc1ccccc1)[C@H](OC(=O)CCC(=O)NCCC(=O)OCC1OC(n2cc(C)c(=O)[nH]c2=O)CC1N=[N+]=[N-])C(=O)N1CSC(C)(C)[C@H]1C(=O)NC(C)(C)C (stereo partly drawn) [KNI-1046]	–	1 nM	solubility [2]: 373 µg/mL (≈ 382 µM); inhibition [3]: 7%; Relative potency [5]: 6.2
Cc1cccc(C)c1OCC(=O)N[C@@H](Cc1ccccc1)[C@H](OC(=O)CCC(=O)OCC1OC(n2cc(C)c(=O)[nH]c2=O)CC1N=[N+]=[N-])C(=O)N1CSC(C)(C)[C@H]1C(=O)NC(C)(C)C (stereo partly drawn)	–	–	EC50 [6]: 189 nM
Cc1cccc(C)c1OCC(=O)N[C@@H](Cc1ccccc1)[C@H](O)C(=O)N1CSC(C)(C)[C@H]1C(=O)NC(C)(C)C	–	92 nM	–
Cc1cn([C@H]2C[C@H](N=[N+]=[N-])[C@@H](CO)O2)c(=O)[nH]c1=O [ZIDOVUDINE]	–	6.2 nM	–
Cc1ccccc1CNC(=O)[C@H]1N(C(=O)[C@H](O)[C@@H](Cc2ccccc2)NC(=O)CC(C)(C)C(=O)OCC2OC(n3cc(C)c(=O)[nH]c3=O)CC2N=[N+]=[N-])CSC1(C)C (stereo partly drawn)	Active	–	–
CC(C)(C)NC(=O)[C@H]1N(C(=O)[C@@H](O)[C@H](Cc2ccccc2)NC(=O)CC(C)(C)C(=O)O)CSC1(C)C	Active	–	–
Cc1cn(C2CC(N=[N+]=[N-])C(COC(=O)CCN)O2)c(=O)[nH]c1=O (stereo not drawn)	Active	–	–
Cc1cccc(C)c1OCC(=O)N[C@@H](Cc1ccccc1)[C@H](OC(=O)CCCC(=O)NCCC(=O)OCC1OC(n2cc(C)c(=O)[nH]c2=O)CC1N=[N+]=[N-])C(=O)N1CSC(C)(C)[C@H]1C(=O)NC(C)(C)C (stereo partly drawn)	–	3.4 nM	solubility [2]: 235 µg/mL (≈ 237 µM); inhibition [3]: 12%; Relative potency [5]: 1.8
Cc1ccccc1CNC(=O)[C@H]1N(C(=O)[C@@H](O)[C@H](Cc2ccccc2)NC(=O)CC(C)(C)C(=O)O)CSC1(C)C	Active	–	–
